{
  "source": "paper PMC5519669",
  "about": "(Forensic Toxicology, 2017)",
  "key": {"[1]": {"test": "Rat plasma kinetics after intraperitoneal injection", "format": "in vivo", "conditions": "for AUC(0-inf) / AUC(0-t) / Cmax / half-life: 3 mg/kg; for half-life: non-compartmental analysis; for Untransformed parent compound in plasma: 24 h post-dosing"}, "[2]": {"test": "Clearance in rat liver microsome incubation", "format": "in vitro ADME", "conditions": "for half-life at 1 µM / microsomal CLint at 1 µM: male, Sprague-Dawley, rat, pooled rat liver microsomes, pH 7.4; for Parent compound after incubation: rat liver microsome incubations, after 3 h incubations; for ER (extraction ratio) / CLH (estimated hepatic clearance) / CLint (estimated intrinsic clearance): rat liver microsomes; for CLH (estimated hepatic clearance): from CLint and liver blood flow; for CLint (estimated intrinsic clearance): scaled to whole-liver dimensions"}, "[3]": {"test_system": "male rats", "test": "Rectal body temperature", "format": "in vivo, rat", "conditions": "3 mg/kg i.p.; for Hypothermic effect compared to vehicle injection: 3 mg/kg; for Mean rectal body temperature versus vehicle: at 15 and 30 min and 1, 2, and 4 h post-injection", "how_it_was_run": "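Male Long–Evans rats (49 days old, jugular-catheterised, n = 4/group) were housed singly in metabolic cages and given test compound i.p. at 3 mg/mL in 7.8% polysorbate 80/92.2% saline at 1 mL/kg, with a vehicle group. Rectal temperature was taken by digital thermometer 15 min pre-dose and 15, 30 min, 1, 2, 4, 8, 24 h post-dose. Analysis used mixed two-factor ANOVA, then Dunnett's tests versus vehicle per time point.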"}, "[4]": {"test": "Clearance in human liver microsome incubation", "format": "in vitro ADME", "conditions": "for Parent compound after incubation: human liver microsome incubations, after 3 h incubations; for ER (extraction ratio) / CLH (estimated hepatic clearance) / CLint (estimated intrinsic clearance): human liver microsomes; for CLH (estimated hepatic clearance): from CLint and liver blood flow; for CLint (estimated intrinsic clearance): scaled to whole-liver dimensions"}, "[5]": {"conditions": "male, Long-Evans, rat, plasma, ip"}, "[6]": {"conditions": "male, Long-Evans, rat, plasma, ip, Half-life, rat plasma, 3 mg/kg i.p."}, "[7]": {"conditions": "male, human, pooled human liver microsomes, pH 7.4"}},
  "note": "“Also recorded” adds a separate entry of the source.",
  "data": [
    {"smiles": "CCCCCn1cc(C(=O)NC(C)(C)c2ccccc2)c2ccccc21", "note": "[CUMYL-PICA, 1-pentyl-N-(2-phenylpropan-2-yl)-1H-indole-3-carboxamide]", "values": [
      {"measurement": "AUC(0-inf)", "setting": "[1]; [5]", "result": 1210, "unit": "ng·h/mL"},
      {"measurement": "AUC(0-t)", "setting": "[1]; [5]", "result": 1090, "unit": "ng·h/mL"},
      {"measurement": "Cmax", "setting": "[1]; [5]", "result": 130, "unit": "ng/mL"},
      {"measurement": "half-life", "setting": "[1]; [6]", "result": 420, "unit": "min"},
      {"measurement": "CL/F (observed apparent clearance)", "setting": "[1]; rat plasma, 3 mg/kg i.p.", "result": 43.31, "unit": "mL/min/kg body wt."},
      {"measurement": "half-life", "setting": "[1]; rat plasma, 3 mg/kg i.p.", "result": 436, "unit": "min"},
      {"measurement": "Untransformed parent compound in plasma", "setting": "[1]; rat plasma, 3 mg/kg i.p.", "result": "detectible"},
      {"measurement": "half-life at 1 µM", "setting": "[2]", "result": 2.24, "unit": "min"},
      {"measurement": "microsomal CLint at 1 µM", "setting": "[2]", "result": 310, "unit": "µL/min/mg"},
      {"measurement": "Parent compound after incubation", "setting": "[2]", "result": "still detectible"},
      {"measurement": "ER (extraction ratio)", "setting": "[2]", "result": 0.91},
      {"measurement": "CLH (estimated hepatic clearance)", "setting": "[2]", "result": 50.22, "unit": "mL/min/kg body wt."},
      {"measurement": "CLint (estimated intrinsic clearance)", "setting": "[2]", "result": 556.88, "unit": "mL/min/kg body wt."},
      {"measurement": "Hypothermic effect compared to vehicle injection", "setting": "[3]", "result": "produced hypothermic effects; also recorded: moderate hypothermic effects"},
      {"measurement": "Mean rectal body temperature versus vehicle", "setting": "[3]", "result": "significantly reduced"},
      {"measurement": "Parent compound after incubation", "setting": "[4]", "result": "still detectible"},
      {"measurement": "ER (extraction ratio)", "setting": "[4]", "result": 0.87},
      {"measurement": "CLH (estimated hepatic clearance)", "setting": "[4]", "result": 17.43, "unit": "mL/min/kg body wt."},
      {"measurement": "CLint (estimated intrinsic clearance)", "setting": "[4]", "result": 135.46, "unit": "mL/min/kg body wt."},
      {"measurement": "half-life at 1 µM", "setting": "[4]; [7]", "result": 5.92, "unit": "min"}
    ]},
    {"smiles": "CC(C)(NC(=O)c1cn(CCCCCF)c2ccccc12)c1ccccc1", "note": "[5F-CUMYL-PICA, 1-(5-fluoropentyl)-N-(2-phenylpropan-2-yl)-1H-indole-3-carboxamide]", "values": [
      {"measurement": "AUC(0-inf)", "setting": "[1]; [5]", "result": 843, "unit": "ng·h/mL"},
      {"measurement": "AUC(0-t)", "setting": "[1]; [5]", "result": 582, "unit": "ng·h/mL"},
      {"measurement": "Cmax", "setting": "[1]; [5]", "result": 65.2, "unit": "ng/mL"},
      {"measurement": "half-life", "setting": "[1]; [6]", "result": 720, "unit": "min"},
      {"measurement": "Untransformed parent compound in plasma", "setting": "[1]; rat plasma, 3 mg/kg i.p.", "result": "detectible"},
      {"measurement": "half-life at 1 µM", "setting": "[2]", "result": 1.19, "unit": "min"},
      {"measurement": "microsomal CLint at 1 µM", "setting": "[2]", "result": 580, "unit": "µL/min/mg"},
      {"measurement": "Parent compound after incubation", "setting": "[2]", "result": "still detectible"},
      {"measurement": "ER (extraction ratio)", "setting": "[2]", "result": 0.95},
      {"measurement": "CLH (estimated hepatic clearance)", "setting": "[2]", "result": 52.44, "unit": "mL/min/kg body wt."},
      {"measurement": "CLint (estimated intrinsic clearance)", "setting": "[2]", "result": 1048.24, "unit": "mL/min/kg body wt."},
      {"measurement": "Hypothermic effect compared to vehicle injection", "setting": "[3]", "result": "produced hypothermic effects; also recorded: moderate hypothermic effects"},
      {"measurement": "Mean rectal body temperature versus vehicle", "setting": "[3]", "result": "significant hypothermic effects"},
      {"measurement": "Parent compound after incubation", "setting": "[4]", "result": "still detectible"},
      {"measurement": "ER (extraction ratio)", "setting": "[4]", "result": 0.96},
      {"measurement": "CLH (estimated hepatic clearance)", "setting": "[4]", "result": 19.15, "unit": "mL/min/kg body wt."},
      {"measurement": "CLint (estimated intrinsic clearance)", "setting": "[4]", "result": 453.05, "unit": "mL/min/kg body wt."},
      {"measurement": "half-life at 1 µM", "setting": "[4]; [7]", "result": 1.77, "unit": "min"},
      {"measurement": "microsomal CLint at 1 µM", "setting": "[4]; [7]", "result": 390, "unit": "µL/min/mg"}
    ]}
  ]
}
